The values below come from ChEMBL document CHEMBL1121639, “Analgesic narcotic antagonists. 5. 7,7-Dimethyldihydrocodeinones and 7,7-dimethyldihydromorphinones” (1981).

The subject of test [1] is Mus musculus. Description: Compound was tested for the analgesic agonist activity in acetic acid induced mouse writhing assay on subcutaneous administration; Inactive at 25 umol/kg. It is filed as functional, organism-based. A digest of the protocol: (§1)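 Test agents given as solutions: salts in distilled water; free bases dissolved by adding 1 N HCl, then further diluted.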

Test [2] concerns Rattus norvegicus. Nature of the test: Compound was tested for analgesic agonist activity in heat stimulus rat tail-flick assay on subcutaneous administration; Inactive at 25 mg/kg. In kind it is functional, organism-based. More on the design: dose 25 mg/kg. An outline of the steps:
as §1

Test [3] concerns Mus musculus. Description: Analgesic agonist activity in acetic acid induced mouse writhing assay, subcutaneous administration. As to conditions: sc. In kind it is functional. A digest of the protocol: as §1
The species entered for test [4] is Rattus norvegicus. Description: Narcotic antagonist activity against an ED80 of morphine in the modified rat tail-flick assay. It is filed as functional.
For test [5], the system named is Rattus norvegicus. Description: Analgesic agonist activity in heat stimulus rat tail-flick assay on subcutaneous administration. Particulars: sc. It is filed as functional. A digest of the protocol: as §1
In test [6] the test system is Mus musculus. Nature of the test: Compound was tested for the analgesic agonist activity in acetic acid induced mouse writhing assay on subcutaneous administration; Inactive at 20 umol/kg. It is filed as functional, organism-based. A digest of the protocol: as §1
Test [7] has as its system Mus musculus. Nature of the test: Compound was tested for the analgesic agonist activity in acetic acid induced mouse writhing assay on subcutaneous administration; Inactive at 26 umol/kg. It is filed as functional, organism-based. A digest of the protocol: as §1
Test [8] relates to Mus musculus. Description: Compound was tested for the analgesic agonist activity in acetic acid induced mouse writhing assay on subcutaneous administration; Inactive at 23 umol/kg. In kind it is functional, organism-based. An outline of the steps: as §1
Test [9] deals with Rattus norvegicus. Nature of the test: Compound was tested for the analgesic agonist activity in heat stimulus rat tail-flick assay; Inactive at 26 umol/kg. It is filed as functional, organism-based. A digest of the protocol:
as §1

Test [10] has as its system Mus musculus. Nature of the test: Compound was tested for the analgesic agonist activity in acetic acid induced mouse writhing assay on subcutaneous administration; Inactive at 28 umol/kg. It is filed as functional, organism-based. A digest of the protocol: as §1
The test system of test [11] is Mus musculus. Nature of the test: Compound was tested for the analgesic agonist activity in acetic acid induced mouse writhing assay on subcutaneous administration; Inactive at 25 umol/kg. It is filed as functional, organism-based. An outline of the steps: as §1
In test [12] the test system is Rattus norvegicus. Nature of the test: Compound was tested for analgesic agonist activity in heat stimulus rat tail-flick assay on subcutaneous administration; Inactive at 25 umol/kg. In kind it is functional, organism-based. A digest of the protocol:
as §1

Test [13] deals with Mus musculus. Description: Compound was tested for the analgesic agonist activity in acetic acid induced mouse writhing assay on subcutaneous administration; Inactive at 16 umol/kg. In kind it is functional, organism-based. An outline of the steps: as §1

Calls of active or inactive are those of the source. The calls are words filed in the database; no cut-off is given here.

Consider `COc1ccc2c3c1O[C@H]1[C@H](O)C(CO)(CO)CC4[C@@H](C2)N(C)CC[C@@]341` (some centres undefined), for which the ED50 entry in the test with Mus musculus [1] and in the test with Rattus norvegicus [2] was “inactive” in each case. Regarding `CC1(C)CC2[C@H]3Cc4ccc(O)c5c4[C@@]2(CCN3CC2CCC2)[C@@H](O5)C1=O` (some centres undefined), the ED50 in the test on Mus musculus [3] is 2.2 µmol/kg; in the test filed under Rattus norvegicus [4], more than 24 µmol/kg. In the case of `CN1CC[C@]23c4c5ccc(O)c4O[C@H]2C(=O)C(C)(C)CC3[C@H]1C5` (some centres undefined), the ED50 in the test with Mus musculus [3] came out at 0.19 µmol/kg; in the test on Rattus norvegicus [5] it was 0.99 µmol/kg. As to `COc1ccc2c3c1O[C@H]1C(=O)C(C)(C)CC4[C@@H](C2)N(CC2CC2)CC[C@@]341` (some centres undefined), the ED50 amounted to 5.3 µmol/kg with Mus musculus [3] and 6.7 µmol/kg in the test filed under Rattus norvegicus [4]. On to `COc1ccc2c3c1O[C@H]1[C@@H]4OC[C@]4(C)[C@H](C)C4[C@@H](C2)N(C)CC[C@@]341` (some centres undefined), for which the ED50 in the test with Mus musculus [3] is 1.8 µmol/kg; in the test with Rattus norvegicus [5] it was more than 23 µmol/kg.

For `CC[C@@H]1C2[C@H]3Cc4ccc(OC)c5c4[C@@]2(CCN3CC2CC2)[C@@H](O5)C(=O)C1(C)C` (some centres undefined), the ED50 result with Mus musculus [6] is “inactive”. For the same compound, the ED50 in the test listed under Rattus norvegicus [4] is more than 20 µmol/kg. In the case of `CC[C@@H]1C2[C@H]3Cc4ccc(OC)c5c4[C@@]2(CCN3C)[C@@H](O5)[C@@H]2OC[C@]12C` (some centres undefined), the ED50 was 11.1 µmol/kg in the test on Mus musculus [3] and more than 28 µmol/kg in the test on Rattus norvegicus [5]. The corresponding values for `COc1ccc2c3c1O[C@H]1C(=O)CC[C@H]4[C@@H](C2)N(C)CC[C@]314` [HYDROCODONE] are 2.4 µmol/kg and 5.2 µmol/kg. With `COc1ccc2c3c1O[C@H]1C(=O)C(C)(C)CC4[C@@H](C2)N(CC2CCC2)CC[C@@]341` (some centres undefined), the ED50 result in the test with Mus musculus [7] was “inactive”. The ED50 in the test listed under Rattus norvegicus [4] was more than 26 µmol/kg. Consider `C[C@H]1[C@H]2Cc3ccc(O)cc3[C@]1(C)CCN2CC1CC1` [CYCLAZOCINE], for which the ED50 in the test with Mus musculus [3] turned out to be 0.41 µmol/kg; in the test listed under Rattus norvegicus [4], 0.81 µmol/kg. For the compound `C[C@@H]1C2[C@H]3Cc4ccc(O)c5c4[C@@]2(CCN3CC2CC2)[C@@H](O5)C(=O)C1(C)C` (some centres undefined), the ED50 entry with Mus musculus [8] is “inactive”. This compound also displayed an ED50 in the test filed under Rattus norvegicus [4] of 0.38 µmol/kg. Consider `COc1ccc2c3c1O[C@H]1[C@H](O)C(C)(C)CC4[C@@H](C2)N(C)CC[C@@]341` (some centres undefined), for which the ED50 in the test with Mus musculus [3] stood at 6.5 µmol/kg; with Rattus norvegicus [5], 30.4 µmol/kg.

In the test on Mus musculus [3], `COc1ccc2c3c1O[C@H]1[C@@H](O)C(C)(C)CC4[C@@H](C2)N(C)CC[C@@]341` (some centres undefined) came in with an ED50 of 12.7 µmol/kg.

`COc1ccc2c3c1O[C@H]1C(=O)C(C)(C)CC4[C@@H](C2)N(C)CC[C@@]341` (some centres undefined): the ED50 was found to be 3.9 µmol/kg with Mus musculus [3] and 9.8 µmol/kg with Rattus norvegicus [5]. For the compound `COc1ccc2c3c1O[C@H]1C(=O)C(C)(C)[C@H](C)C4[C@@H](C2)N(CC2CCC2)CC[C@@]341` (some centres undefined), the ED50 in the test on Mus musculus [3] was 17.2 µmol/kg; in the test listed under Rattus norvegicus [4], 4.7 µmol/kg.

Turning to `CC[C@@H]1C2[C@H]3Cc4ccc(O)c5c4[C@@]2(CCN3CC2CCC2)[C@@H](O5)C(=O)C1(C)C` (some centres undefined), the ED50 with Mus musculus [3] was determined as 18.5 µmol/kg; in the test listed under Rattus norvegicus [4], 2.8 µmol/kg. Compound `COc1ccc2c3c1O[C@H]1[C@H](O)C(CO)(CO)[C@H](C)C4[C@@H](C2)N(C)CC[C@@]341` (some centres undefined) displayed an ED50 in the test with Mus musculus [3] of more than 26 µmol/kg. In addition, the ED50 result with Rattus norvegicus [9] is “inactive”. As to `CC(C)=CCN1CC[C@@]2(C)c3cc(O)ccc3C[C@@H]1[C@@H]2C`, the ED50 came to 13 µmol/kg in the test on Mus musculus [3] and 36.4 µmol/kg in the test filed under Rattus norvegicus [4].

As for `CC[C@@H]1C2[C@H]3Cc4ccc(OC)c5c4[C@@]2(CCN3C)[C@@H](O5)C(=O)C1(C)C` (some centres undefined), the 50% effective dose (ED50) in the test with Mus musculus [3] was 4.4 µmol/kg; in the test on Rattus norvegicus [5] it was 13.9 µmol/kg. On to `COc1ccc2c3c1O[C@H]1[C@@H](O)C=C[C@H]4[C@@H](C2)N(C)CC[C@@]341` [CODEINE], for which the values for the ED50 in the test on Mus musculus [3] and in the test on Rattus norvegicus [5] were 10.3 µmol/kg and 75 µmol/kg, respectively. The corresponding values for `COc1ccc2c3c1O[C@H]1[C@H](O)C(C)(C)[C@H](C)C4[C@@H](C2)N(C)CC[C@@]341` (some centres undefined) are 3.8 µmol/kg and 15.6 µmol/kg.

With `CC[C@@H]1C2[C@H]3Cc4ccc(OC)c5c4[C@@]2(CCN3C)[C@@H](O5)[C@H](O)C1(C)C` (some centres undefined), the ED50 is 21.5 µmol/kg in the test with Mus musculus [3] and more than 22 µmol/kg in the test with Rattus norvegicus [5]. As to `CC1(C)CC2[C@H]3Cc4ccc(O)c5c4[C@@]2(CCN3CC2CC2)[C@@H](O5)C1=O` (some centres undefined), in the test on Mus musculus [10], the ED50 entry is “inactive”. Also, in the test listed under Rattus norvegicus [4], it took a dose of 1.2 µmol/kg to reach the 50% effect level (ED50). For `CC[C@@H]1C2[C@H]3Cc4ccc(OC)c5c4[C@@]2(CCN3CC2CCC2)[C@@H](O5)C(=O)C1(C)C` (some centres undefined), the ED50 with Mus musculus [3] and in the test listed under Rattus norvegicus [4] was more than 23 µmol/kg throughout. Consider `Oc1ccc2c(c1)[C@@]13CCCC[C@@]1(O)[C@@H](C2)N(CC1CCC1)CC3` [BUTORPHANOL], for which the ED50 is 0.34 µmol/kg in the test with Mus musculus [3] and 2 µmol/kg in the test listed under Rattus norvegicus [4]. The corresponding values for `C[C@@H]1C2[C@H]3Cc4ccc(O)c5c4[C@@]2(CCN3CC2CCC2)[C@@H](O5)C(=O)C1(C)C` (some centres undefined) are more than 25 µmol/kg and more than 25 µmol/kg. As for `CC[C@@H]1C2[C@H]3Cc4ccc(O)c5c4[C@@]2(CCN3C)[C@@H](O5)C(=O)C1(C)C` (some centres undefined), the ED50 in the test on Mus musculus [3] was determined as 0.6 µmol/kg; with Rattus norvegicus [5], 0.62 µmol/kg. On to `CN1CC[C@]23c4c5ccc(O)c4O[C@H]2C(=O)CC[C@H]3[C@H]1C5` [HYDROMORPHONE], for which the 50% effect level with Rattus norvegicus [5] (ED50) was put at a dose of 1.3 µmol/kg. `COc1ccc2c3c1O[C@H]1C(=O)C(C)(C)[C@H](C)C4[C@@H](C2)N(CC2CC2)CC[C@@]341` (some centres undefined): the ED50 is more than 26 µmol/kg in the test with Mus musculus [3] and 7.3 µmol/kg in the test listed under Rattus norvegicus [4]. `COc1ccc2c3c1O[C@H]1[C@@H]4OC[C@]4(C)CC4[C@@H](C2)N(C)CC[C@@]341` (some centres undefined): the ED50 in the test on Mus musculus [3] is 1.9 µmol/kg; in the test on Rattus norvegicus [5] it was more than 30 µmol/kg. The corresponding values for `COc1ccc2c3c1O[C@H]1C(=O)C(C)(C)[C@H](C)C4[C@@H](C2)N(C)CC[C@@]341` (some centres undefined) are 2.5 µmol/kg and 4.2 µmol/kg.

Take `CC[C@@H]1C2[C@H]3Cc4ccc(OC)c5c4[C@@]2(CCN3C)[C@@H](O5)[C@H](O)C1(CO)CO` (some centres undefined): the ED50 result with Mus musculus [11] and with Rattus norvegicus [12] was “inactive” each time. With `CC[C@@H]1C2[C@H]3Cc4ccc(O)c5c4[C@@]2(CCN3CC2CC2)[C@@H](O5)C(=O)C1(C)C` (some centres undefined), in the test with Mus musculus [13], the ED50 entry was “inactive”. In the test listed under Rattus norvegicus [4], this compound came in with an ED50 of 2.4 µmol/kg.
